Results as given in ChEMBL document CHEMBL4350976, “Sequence modification of heptapeptide selected by phage display as homing device for HT-29 colon cancer cells to improve the anti-tumour activity of drug delivery systems” (Eur J Med Chem, 2019).
pIC50: −log10 of the molar value. Where a SMILES comes first, the peptide text is derived from it. [ ]: non-standard residue; d: D form. The star is where a group is joined. X1 = COc1cccc2c1C(=O)c1c(O)c3c(c(O)c1C2=O)C[C@@](O)(/C(C)=N/OCC(=O)*)C[C@@H]3O[C@H]1C[C@H](N)[C@H](O)[C@H](C)O1; Phe(4-Cl) = N[C@@H](Cc1ccc(Cl)cc1)C(=O)O

Legend:
[1] = Stability in serum free medium at 30 uM incubated for 3 hrs by LC/MS analysis
Method in brief: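 Conjugates (30 μM) were incubated at 37 °C in serum-free medium. Samples were taken at 0 and 3 h, quenched with acetic acid, lyophilised, desalted on C18 spin columns and analysed by LC-MS.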

[2] = test system: HT-29; experiment: Cytostatic activity against human HT-29 cells preincubated for 24 hrs under serum free condition followed by compound washout and further incubation for 48 hrs in presence of serum by MTT assay; type: functional, cell-based
Method in brief: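 HT-29 cells were exposed to the compound for 24 h, washed, and kept a further 48 h. Viability was read by MTT. Absorbances were normalized to untreated controls and fitted by nonlinear regression to dose-response curves to give IC50.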

[3] = Drug uptake in human HT-29 cells at 100 uM incubated for 3 hrs by flow cytometry relative to control; type: ADME, cell-based; details: ht-29, 3 h
Method in brief: (§1)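 HT-29 cells were exposed to 100 µM conjugate for 3 h. Flow cytometry recorded the percentage of Dau-positive cells and the mean fluorescence intensity, in duplicate.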

[4] = Drug uptake in human HT-29 cells assessed as increase in fluorescence intensity at 25 uM incubated for 3 hrs by flow cytometry; type: ADME, cell-based; details: ht-29, 3 h
[5] = Retention time of the compound using 0.1% TFA in water and 0.1% TFA in acetonitrile-water (80:20 v/v) as eluents by RP-HPLC analysis; type: physicochemical
Method in brief: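 Analytical RP-HPLC. Eluent A was 0.1% TFA in water and eluent B was 0.1% TFA in acetonitrile-water (80:20, v/v). Gradient: 0% B held to 5 min, then to 90% B at 50 min. Flow 1 mL/min, detection at 220 nm. The column was a Phenomenex Aeris Peptide XB-C18 (250×4.6 mm, 3.6 μm) or a Nucleosil C18 (5 μm, 100 Å, 250×4.6 mm), depending on the conjugate series.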

[6] = Stability in 2.5% fetal bovine serum containing medium at 30 uM measured after 24 hrs by LC/MS analysis; type: ADME, cell-free, Bos taurus; details: cattle
Method in brief: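 Conjugates (30 μM) were incubated at 37 °C in medium containing 2.5% FBS. Samples were taken at 0, 3, 6 and 24 h, quenched with acetic acid, lyophilised, desalted on C18 spin columns and analysed by LC-MS. Cleavage products were identified by mass.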

[7] = Drug metabolism in rat liver lysosomes homogenate assessed as increase in Dau = Aoa-Leu-OH metabolite formation at 0.05 ug/ul after 1 hr by LC-MS analysis; type: ADME, subcellular, Lysosome; details: tissue homogenate
Method in brief: (§2)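 Conjugates and rat liver lysosomal homogenate were each used at 0.05 µg/µL. Samples were taken at 0, 1, 3, 6 and 24 h. Metabolites were identified by LC-MS on a C18 column with a formic acid/acetonitrile gradient.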

[8] = Drug metabolism in rat liver lysosomes homogenate assessed as Dau-containing metabolite formation at 0.05 ug/ul after 24 hrs by LC-MS analysis; type: ADME, subcellular, Lysosome; details: tissue homogenate; method in brief: as §2
[9] = Drug uptake in human HT-29 cells assessed as increase in fluorescence intensity at 6.25 to 100 uM incubated for 3 hrs by flow cytometry; type: ADME, cell-based; details: ht-29, 3 h
Method in brief: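 HT-29 cells were incubated for 3 h with conjugates at 6.25–100 µM. Cellular uptake of Dau fluorescence was measured by flow cytometry, in duplicate.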

[10] = Solubility of compound; type: physicochemical
[11] = Drug uptake in human HT-29 cells at 100 uM incubated for 3 hrs by flow cytometry; type: ADME, cell-based; details: ht-29, 3 h; method in brief: as §1
[12] = test system: HT-29; experiment: Cytotoxicity against human HT-29 cells assessed as reduction in cell viability by measuring decrease in fluorescence intensity at 100 uM incubated for 3 hrs by flow cytometry; type: cell-based; details: ht-29, 3 h

Structure (SMILES) | pIC50 [2] | Drug uptake [3] [%] | Drug uptake [4] | Retention time [5] [min] | Stability [6] | Drug metabolism [7] | Drug metabolism [8] | Drug uptake [9] | solubility [10] | Drug uptake [11] | Stability [1] | Activity [12]
COc1cccc2c1C(=O)c1c(O)c3c(c(O)c1C2=O)C[C@@](O)(/C(C)=N/OCC(=O)N[C@@H](CC(C)C)C(=O)N[C@@H](CCCNC(=N)N)C(=O)N[C@@H](CCCNC(=N)N)C(=O)N[C@@H](Cc1ccc(O)cc1)C(=O)N[C@H](C(=O)N[C@@H](Cc1cnc[nH]1)C(=O)N[C@@H](CC(C)C)C(=O)N[C@@H](C)C(=O)N[C@@H](Cc1ccc(O)cc1)C(=O)N[C@@H](C)C(=O)N[C@H](C(N)=O)[C@@H](C)O)C(C)C)C[C@@H]3O[C@H]1C[C@H](N)[C@H](O)[C@H](C)O1 (X1-LRRYVHLAYAT-NH2) | 4.55 to 4.62 | 80 | Active | 28.6 to 31.3 | Stable | – | – | – | – | – | Stable | –
COc1cccc2c1C(=O)c1c(O)c3c(c(O)c1C2=O)C[C@@](O)(/C(C)=N/OCC(=O)N[C@@H](CC(C)C)C(=O)N[C@@H](CCCNC(=N)N)C(=O)N[C@@H](CCCNC(=N)N)C(=O)N[C@@H](Cc1ccc(O)cc1)C(=O)N[C@H](C(=O)N[C@@H](Cc1cnc[nH]1)C(=O)N[C@@H](CC(C)C)C(=O)N[C@@H](Cc1ccccc1)C(=O)N[C@@H](Cc1ccc(O)cc1)C(=O)N[C@@H](CC(C)C)C(=O)N[C@H](C(N)=O)[C@@H](C)O)C(C)C)C[C@@H]3O[C@H]1C[C@H](N)[C@H](O)[C@H](C)O1 (X1-LRRYVHLFYLT-NH2) | 5.49 | – | – | 30.7 to 32.3 | Stable | Metabolite_Detected | Metabolite_Detected | Active | Soluble | – | Stable | –
COc1cccc2c1C(=O)c1c(O)c3c(c(O)c1C2=O)C[C@@](O)(/C(C)=N/OCC(=O)N[C@@H](CC(C)C)C(=O)N[C@@H](CCCNC(=N)N)C(=O)N[C@@H](CCCNC(=N)N)C(=O)N[C@@H](Cc1ccc(O)cc1)C(=O)N[C@H](C(=O)N[C@@H](Cc1cnc[nH]1)C(=O)N[C@@H](CC(C)C)C(=O)N[C@@H](Cc1ccc(Cl)cc1)C(=O)N[C@@H](Cc1ccc(O)cc1)C(=O)N[C@@H](C)C(=O)N[C@H](C(N)=O)[C@@H](C)O)C(C)C)C[C@@H]3O[C@H]1C[C@H](N)[C@H](O)[C@H](C)O1 (X1-LRRYVHL[Phe(4-Cl)]YAT-NH2) | 5.44 | – | – | 31.3 to 34 | Stable | Metabolite_Detected | Metabolite_Detected | Active | Soluble | – | Stable | Toxic

Continued, in another order:

pIC50 [2] | Drug uptake [3] [%] | Drug uptake [4] | Retention time [5] [min] | Stability [6] | Drug metabolism [7] | Drug metabolism [8] | Drug uptake [9] | solubility [10] | Drug uptake [11] | Structure (SMILES) | Stability [1] | Activity [12]
< 4.00 | – | – | 27.4 to 30.1 | – | – | – | – | – | Active | COc1cccc2c1C(=O)c1c(O)c3c(c(O)c1C2=O)C[C@@](O)(/C(C)=N/OCC(=O)N[C@@H](CC(C)C)C(=O)N[C@@H](CCCNC(=N)N)C(=O)N[C@@H](CCCNC(=N)N)C(=O)N[C@@H](Cc1ccc(O)cc1)C(=O)N[C@H](C(=O)N[C@@H](Cc1cnc[nH]1)C(=O)N[C@@H](CC(C)C)C(=O)NCC(=O)N[C@@H](C)C(=O)N[C@@H](C)C(=O)N[C@H](C(N)=O)[C@@H](C)O)C(C)C)C[C@@H]3O[C@H]1C[C@H](N)[C@H](O)[C@H](C)O1 (X1-LRRYVHLGAAT-NH2) | – | –
4.15 | – | – | 28 to 30.7 | – | – | – | – | – | Active | COc1cccc2c1C(=O)c1c(O)c3c(c(O)c1C2=O)C[C@@](O)(/C(C)=N/OCC(=O)N[C@@H](CC(C)C)C(=O)N[C@@H](CCCNC(=N)N)C(=O)N[C@@H](CCCNC(=N)N)C(=O)N[C@@H](Cc1ccc(O)cc1)C(=O)N[C@H](C(=O)N[C@@H](Cc1cnc[nH]1)C(=O)N[C@@H](CC(C)C)C(=O)NCC(=O)N[C@@H](Cc1ccc(O)cc1)C(=O)N[C@@H](C)C(=O)N[C@@H](C)C(N)=O)C(C)C)C[C@@H]3O[C@H]1C[C@H](N)[C@H](O)[C@H](C)O1 (X1-LRRYVHLGYAA-NH2) | – | –
